Test results as given in ChEMBL document CHEMBL3397023, “Synthesis and evaluation of multi-functional NO-donor/insulin-secretagogue derivatives for the treatment of type II diabetes and its cardiovascular complications” (Bioorg Med Chem, 2015).
pIC50: −log10 of the molar value. Calls of active or inactive are those of the source. No cut-off for these calls is given here.

Assays:
Aorta [1] = assay: Maximal vasorelaxant activity in Wistar rat endothelium-denuded aortic ring assessed as reduction of KCl-induced contraction at 30 uM relative to control; type: functional
Summary of the method: (§1)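 Rat aortic rings were pre-contracted with KCl 30 mM and exposed to cumulative test concentrations. Potency: pIC50, the negative log of the concentration halving KCl-induced tone. Efficacy: Emax, the maximal relaxation at the highest concentration tested. Both given as mean ± SEM.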

Aorta [2] = assay: Vasorelaxant activity in Wistar rat endothelium-denuded aortic ring assessed as reduction of KCl-induced contraction; type: functional, tissue-based; summary of the method: as §1
Rattus norvegicus [3] = assay: Hypoglycemic activity in STZ-treated Wistar rat diabetic model at 50 mg/kg, ip after 10 mins treated with 1 g/kg, ip glucose; type: functional, organism-based; design: dose 50 mg/kg
Summary of the method: (§2)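 Male Wistar rats (250–300 g) made diabetic with streptozotocin 50 mg/kg ip (fasting glycemia 100–150 mg/dl at day 4), fasted 24 h, then dosed ip. Glucose 1 g/kg ip was given 10 min later. Blood glucose was read by tail puncture with a glucometer at 0, 15, 30, 45, 60, 90 and 120 min, and AUC was calculated. Vehicle normoglycemic rats served as reference.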

Rattus norvegicus [4] = assay: Cardio-protective anti-ischemic activity in STZ-treated Wistar rat heart assessed as reduction in ischemic area at 18.2 mg/kg, ip for 7 days followed by treatment hearts submitted to 30 mins ischemia measured after 120 mins of reperfusion; type: functional, organism-based; design: dose 18.2 mg/kg
Summary of the method: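 STZ-diabetic male Wistar rats (50 mg/kg ip; fasting glycemia 100–150 mg/dl) dosed ip daily for 7 days from day 11, with vehicle normoglycemic rats as reference. Langendorff hearts: 30 min equilibration, 30 min ischemia, 120 min reperfusion. Then 2 mm left-ventricle slices were stained with triphenyltetrazolium chloride, and damaged area was measured by planimetry as % of whole area. Mean ± SEM.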

Rattus norvegicus [5] = assay: Hypoglycemic activity in STZ-treated Wistar rat diabetic model at 75.8 mg/kg, ip after 10 mins treated with 1 g/kg, ip glucose; type: functional, organism-based; design: dose 75.8 mg/kg; summary of the method: as §2
Rattus norvegicus [6] = assay: Cardio-protective anti-ischemic activity in STZ-treated Wistar rat heart assessed as recovery of functional parameter at 18.2 mg/kg, ip for 7 days followed by treatment hearts submitted to 30 mins ischemia measured after 120 mins of reperfusion; type: organism-based; design: dose 18.2 mg/kg
Summary of the method: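 Male Wistar rats (250–300 g) given streptozotocin 50 mg/kg ip; those with fasting glycemia 100–150 mg/dl at day 4 were used. From day 11, daily ip dosing for 7 days, with vehicle-treated normoglycemic rats as reference. Hearts were taken under heparin and pentobarbital, Langendorff-perfused, equilibrated 30 min, then 30 min ischemia and 120 min reperfusion. Read-out: RPP recovery %, mean ± SEM.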

`CCOc1cc(CC(=O)N[C@@H](CC(C)C)c2ccccc2N2CCCCC2)ccc1C(=O)OCc1cccc(C(C)O[N+](=O)[O-])c1` (stereo partly specified) showed an Emax at 30 µM (Aorta [1]) of 26%.
Work on `CCOc1cc(CC(=O)N[C@@H](CC(C)C)c2ccccc2N2CCCCC2)ccc1C(=O)OCc1ccc(C(C)O[N+](=O)[O-])cc1` (stereo partly specified) yielded an Emax at 30 µM (Aorta [1]) of 84% and a pIC50 (Aorta [2]) of 5.30.
`CC(C)[C@H]1CC[C@H](C(=O)N[C@H](Cc2ccccc2)C(=O)O)CC1` was tested, and the Activity (Rattus norvegicus [3]) was “Active”.
Work on `CC(O[N+](=O)[O-])c1ccc(COC(=O)[C@@H](Cc2ccccc2)NC(=O)[C@H]2CC[C@H](C(C)C)CC2)cc1` (stereo partly specified) yielded an Emax at 30 µM (Aorta [1]) of 58% and a pIC50 (Aorta [2]) of 4.63.
Molecule `CC(C)[C@H]1CC[C@H](C(=O)N[C@H](Cc2ccccc2)C(=O)OCc2cccc(CO[N+](=O)[O-])c2)CC1` has an Emax at 30 µM (Aorta [1]) of 45%.
Work on `CCOc1cc(CC(=O)N[C@@H](CC(C)C)c2ccccc2N2CCCCC2)ccc1C(=O)OCc1ccc(CO[N+](=O)[O-])cc1` yielded an Emax at 30 µM (Aorta [1]) of 94% and a pIC50 (Aorta [2]) of 5.09.
In the case of `CC(C)[C@H]1CC[C@H](C(=O)N[C@H](Cc2ccccc2)C(=O)OCc2ccc(CO[N+](=O)[O-])cc2)CC1`, the Activity (Rattus norvegicus [4]) was “Active”, the Emax at 30 µM (Aorta [1]) was 93% and the Activity (Rattus norvegicus [5]) was “Active”. For the same molecule, the pIC50 (Aorta [2]) was 5.30 and the Activity (Rattus norvegicus [6]) was “Active”.
For `CCOc1cc(CC(=O)N[C@@H](CC(C)C)c2ccccc2N2CCCCC2)ccc1C(=O)OCc1cccc(CO[N+](=O)[O-])c1`, the Emax at 30 µM (Aorta [1]) was 79% and the pIC50 (Aorta [2]) was 4.88.
